Source: the RNAGym collection of RNA variant scans (doi:10.1126/science.aae0568)
Fewer inactive variants are shown than the library holds.

B1: tRNA (parent)
chain: GUUCCGUUGGCGUAAUGGUAACGCGUCUCCCUCCUAAGGAGAAGACUGCGGGUUCGAGUCCCGUACGGAACG

Variants of: B1
Test: yeast fitness relative to wild type (ratio to wild type); higher = fitter; tRNA-Arg(CCU), competitive growth, 37 C, YPD
Method in brief: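 Amplicons of the tRNA-Arg(CCU) gene were sequenced, 100-nucleotide paired-end, from the start population and from each end population of a pooled yeast competition. The competition, in six parallel replicates, lasted 24 hours in YPD at 37°C. Fitness relative to wild type was calculated from changes in genotype frequencies. Genotypes had to have ≥ 100 starting reads, and estimates < 0.5 were set to 0.5.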

Variant | yeast fitness
U28A A40U C61A G68A | ≤ 0.5
U28C A37U A40U C49G A57U G68C A70G | 0.624
C27U G38C A40C A42C | ≤ 0.5
C27U U32C C55A | ≤ 0.5
U28C A37C A40U | 0.568
C27U C29U C55A G58A | ≤ 0.5
U28C C31A C34G A45U | ≤ 0.5
C27U C31A U35C C55G C66U A70C | ≤ 0.5
C27U U32A | 0.993
C27U U35G A40C A57C G67U | 0.612
U28C A42U A69U | 0.74
U28G A70U | 0.842
U28G C29U G50C | ≤ 0.5
C27U C29G C31A | ≤ 0.5
U28C G52C | 0.668
U28C G52A | 0.836
C27U U54G A65C | ≤ 0.5
U28C A40U C55A | ≤ 0.5
C27U U53C G63A | ≤ 0.5
C27U G51C C55A A65C | ≤ 0.5
C27U C31G A40G | ≤ 0.5
U28A A45G A69C | ≤ 0.5
C27U U28G A40C G51A | 0.543
U28A C30G U59C | ≤ 0.5

Variant | yeast fitness
C27U C33U A40C A57G C66U | ≤ 0.5
C27U G48C A57C | ≤ 0.5
U28G A40U | 0.843
U28C G39C G44C C46U | ≤ 0.5
U28A C34U A37U A45U A57G C61U | ≤ 0.5
C27U C30U C34G A37C A69C | ≤ 0.5
C27U C34U A69U | 0.528
C27U C55A A69C | 0.573
U28A U64C | 0.834
U28G A36U C60U | ≤ 0.5
U28A C31U | 0.7
U28C A69C | 0.94
U28C G39A A40U A42G | ≤ 0.5
U28A C34U G41C G51A U53A U59C A70U | ≤ 0.5
C27U G41C A65C | 0.588
U28G A43U | 0.948
U28C A42G | 0.913
U28C C30A G39A C66U | 0.594
C27U A43U | 1.06
U28G C46A C61G | ≤ 0.5
C27U C33G C34G G44A G50A G52A | 0.558
U28C C30U A69U | 0.598
C27U U28G C31A G58C | ≤ 0.5
U28A C34U A40U A45U C60A | 0.706

Variant | yeast fitness
U28C U32C C46G | 0.722
C27U C46U G48A A70C | 0.669
C27U U28C C49U U54A A57C U59C | 0.706
C27U A45G U53C | 0.544
U28A C33G C49G G50U | ≤ 0.5
C27U G44C G58C | 0.655
U28C U32A G44A A57C | ≤ 0.5
U28C C49G | 0.909
C27U C55U A70U | 0.504
U28C A36C U47A G58C G67U | ≤ 0.5
C27U G38C A57G A65C | ≤ 0.5
C27U C31G A43C C49G G52C U59A G68A | ≤ 0.5
U28G C29A C55A | ≤ 0.5
C27U G50C A65C | ≤ 0.5
U28G C31G G39A | 0.578
C27U G38A C55A | ≤ 0.5
U28G C49U A69U | 0.804
C27U A57G C60U | ≤ 0.5
U28C U35G A36C A65G C66A | ≤ 0.5
C27U U35C | 0.754
C27U C46A A57C | 0.726
U28G C55A | 0.572
U28A G50U | 0.622
C27U G48A | 1.1

Variant | yeast fitness
C27U U28A U32A C34U A36C U47C C55A | ≤ 0.5
C27U G51C U59C | ≤ 0.5
U28C G38C | 0.579
C27U U47A G68C | ≤ 0.5
U28A C30U A37C G41C | 0.542
C27U G41A | 0.939
U28C C31U G50C C55U C60G G63A C66U | ≤ 0.5
C27U C33A A37U A57G | ≤ 0.5
C27U C29G | 0.58
U28A U32G C55G | 0.505
C27U A65G | 0.975
C27U A65C | 1.02
U28C A57C | 0.586
U28G C30G A40C A42U G51A | ≤ 0.5
U28G C29U A45C | ≤ 0.5
U28A C33G A36U A40G A70G | ≤ 0.5
C27U A45C G48A A57U G67A | ≤ 0.5
C27U G39A G68U | 0.54
U28C A40C G56C A65G | ≤ 0.5
U28C A42C C60U | 0.589
C27U G52A | 0.7
C27U G52C | 0.7
U28A U32C G39C | 0.542
U28C C29A A69U | 0.559

Variant | yeast fitness
U28C A70U | 0.87
U28G C46U C60A A65U A69U | ≤ 0.5
U28A U32C A43C A57C | ≤ 0.5
C27U G38A U59G U64C A65U | ≤ 0.5
U28C U35G A69C | ≤ 0.5
C27U C55U G67C | 0.572
C27U C31A U53A | ≤ 0.5
C27U A45G U64A | 0.553
U28C G44C G56C | 0.7
U28C C34U | 0.71
C27U G48A A65U | 0.714
U28A G63A | 0.849
U28A C30U A57G | 0.651
U28A A69U | 0.749
U28G C31U A40C A57G | 0.837
C27U C30G | 0.624
U28A C31U U32A G52A A57U C60U A65G G68A | ≤ 0.5
U28C C62G C66G | ≤ 0.5
U28C A65U | 0.855
U28C G52C A65C | 0.596
U28C G67U | 0.914
U28C G50U A65C | ≤ 0.5
C27U A57U G58C | 0.667
U28A C31A G44A | 0.568

Variant | yeast fitness
C27U C33U C66U | 0.536
U28A A37G G51C A57C | ≤ 0.5
U28G C29G C62A | 0.711
C27U C30U A42C C55U A70G | ≤ 0.5
U28A C55G C62U | ≤ 0.5
C27U A43G C46G A69C | ≤ 0.5
C27U C49U A57G | 0.703
U28C A45U C55A C66A | ≤ 0.5
U28G A57U G63A | 0.874
U28A A42C | 0.797
U28A A42U | 0.812
U28A U53A | 0.6
U28C C33G G38A | ≤ 0.5
C27U A43U C55U | 0.592
C27U U32C C46G | 0.765
U28A A36U C61A A69U | ≤ 0.5
C27U C61U | 1.01
C27U C62G | 0.669
C27U A45U G52A | 0.63
C27U G50C | 0.618
C27U U28A A37G C49U A57C G58C | 0.683
C27U G41C U53A C62U | ≤ 0.5
U28C U47A C49U G63C | 0.683
U28C G58C | 0.912

Variant | yeast fitness
U28C G38C A45U G68A A69C | ≤ 0.5
U28G A43G A45G C49U A57U | ≤ 0.5
U28A C30G A36C | ≤ 0.5
C27U C49G | 0.916
C27U C34U U47C U53G A69U | ≤ 0.5
C27U C31U G52C U59G | ≤ 0.5
U28A U35A | 0.584
U28C A42U A43G | 0.597
U28C G41C C49A | ≤ 0.5
U28C G41C C49G | ≤ 0.5
C27U G58A G63A | 0.53
U28A C30U | 0.667
U28A C66A | 0.575
C27U C46U A57G | 0.679
U28C G51C | 0.502
C27U U47C G68A | 0.672
C27U C31U C55U | 0.643
U28G C30A G51U | ≤ 0.5
U28C G39C G44C | 0.529
C27U C29A A36U A40C G41A A65U | ≤ 0.5
U28A C31G G48A G51C C55G | 0.523
U28C A37C A69C | ≤ 0.5
C27U G44A | 0.887
